Results: ChEMBL document CHEMBL4118192, “BET bromodomain ligands: Probing the WPF shelf to improve BRD4 bromodomain affinity and metabolic stability” (Bioorg Med Chem, 2018)

Experiments:
Type in all cases: functional
[1] = system: HCT-116; assay: Growth inhibition of human HCT116 cells at 10 uM after 48 hrs by sulforhodamine B assay relative to control; settings: HCT-116, 48 h, read-out: GI
Summary of the method: (§1)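 NCI-60 single-dose screen at 10 μM for 48 h. Percent growth inhibition was measured by sulforhodamine B staining of cellular protein.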

[2] = system: M14; assay: Growth inhibition of human M14 cells at 10 uM after 48 hrs by sulforhodamine B assay relative to control; settings: M14, 48 h, read-out: GI; summary of the method: as §1
[3] = system: PC-3; assay: Growth inhibition of human PC3 cells at 10 uM after 48 hrs by sulforhodamine B assay relative to control; settings: PC-3, 48 h, read-out: GI
Summary of the method: (§2)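 NCI-60 human cancer cell line screen, single-dose pass: cells exposed to 10 μM for 48 h. Cellular protein content read out by sulforhodamine B staining, and growth inhibition expressed relative to untreated control.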

[4] = system: Malme-3M; assay: Growth inhibition of human MALME-3M cells at 10 uM after 48 hrs by sulforhodamine B assay relative to control; settings: read-out: GI; summary of the method: as §1
[5] = system: SF-295; assay: Growth inhibition of human SF295 cells after 48 hrs by sulforhodamine B assay; settings: SF-295, 48 h
Summary of the method: (§3)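 NCI-60 panel follow-up: five concentrations from 10 nM to 100 μM, 48 h exposure. Growth read by sulforhodamine B protein staining. GI50 derived from the concentration-response, with the concentration for total growth inhibition (TGI) also recorded when below 100 μM.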

[6] = system: SN12C; assay: Growth inhibition of human SN12C cells after 48 hrs by sulforhodamine B assay; summary of the method: as §3
[7] = system: OVCAR-4; assay: Growth inhibition of human OVCAR4 cells after 48 hrs by sulforhodamine B assay; settings: OVCAR-4, 48 h; summary of the method: as §3
[8] = system: NCI/ADR-RES; assay: Growth inhibition of human NCI-ADR-RES cells after 48 hrs by sulforhodamine B assay; summary of the method: as §3
[9] = system: SK-MEL-5; assay: Growth inhibition of human SK-MEL-5 cells after 48 hrs by sulforhodamine B assay; settings: SK-MEL-5, 48 h; summary of the method: as §3
[10] = system: LOX IMVI; assay: Growth inhibition of human LOXIMVI cells at 10 uM after 48 hrs by sulforhodamine B assay relative to control; settings: read-out: GI; summary of the method: as §1
[11] = system: SK-MEL-28; assay: Growth inhibition of human SK-MEL-28 cells after 48 hrs by sulforhodamine B assay; settings: SK-MEL-28, 48 h; summary of the method: as §3
[12] = system: COLO 205; assay: Growth inhibition of human COLO205 cells after 48 hrs by sulforhodamine B assay; settings: COLO 205, 48 h
Summary of the method: (§4)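 NCI-60 panel screen. Cells were exposed for 48 h at five concentrations between 10 nM and 100 μM. Cellular protein was read by sulforhodamine B staining, and GI50 and total growth inhibition (TGI) concentrations were derived.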

[13] = system: OVCAR-3; assay: Growth inhibition of human OVCAR3 cells after 48 hrs by sulforhodamine B assay; settings: OVCAR-3, 48 h; summary of the method: as §3
[14] = system: KM12; assay: Growth inhibition of human KM12 cells after 48 hrs by sulforhodamine B assay; settings: KM12, 48 h; summary of the method: as §4
[15] = system: NCI-H226; assay: Growth inhibition of human NCI-H226 cells at 10 uM after 48 hrs by sulforhodamine B assay relative to control; settings: NCI-H226, 48 h, read-out: GI; summary of the method: as §2
[16] = system: TK-10; assay: Growth inhibition of human TK10 cells after 48 hrs by sulforhodamine B assay; settings: TK-10, 48 h
Summary of the method: (§5)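 NCI-60 panel cells treated at five concentrations from 10 nM to 100 μM for 48 h. Read-out by sulforhodamine B protein stain. GI50 and total growth inhibition (TGI, if below 100 μM) taken from the concentration-response data.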

[17] = system: SF-295; assay: Growth inhibition of human SF295 cells at 10 uM after 48 hrs by sulforhodamine B assay relative to control; settings: SF-295, 48 h, read-out: GI; summary of the method: as §2
[18] = system: SK-OV-3; assay: Growth inhibition of human SKOV3 cells at 10 uM after 48 hrs by sulforhodamine B assay relative to control; settings: SK-OV-3, 48 h, read-out: GI; summary of the method: as §2
[19] = system: MOLT-4; assay: Growth inhibition of human MOLT4 cells after 48 hrs by sulforhodamine B assay; settings: MOLT-4, 48 h; summary of the method: as §3
[20] = system: OVCAR-8; assay: Growth inhibition of human OVCAR8 cells after 48 hrs by sulforhodamine B assay; settings: OVCAR-8, 48 h; summary of the method: as §3
[21] = system: SF-268; assay: Growth inhibition of human SF268 cells after 48 hrs by sulforhodamine B assay; settings: SF-268, 48 h; summary of the method: as §3
[22] = system: UACC-62; assay: Growth inhibition of human UACC62 cells at 10 uM after 48 hrs by sulforhodamine B assay relative to control; settings: UACC-62, 48 h, read-out: GI
Summary of the method: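 NCI-60 human cancer cell line screen, single dose of 10 μM for 48 h. Cellular protein content read by sulforhodamine B staining; growth inhibition expressed relative to untreated control.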

[23] = system: MDA-MB-231; assay: Growth inhibition of human MDA-MB-231 cells after 48 hrs by sulforhodamine B assay; settings: MDA-MB-231, 48 h; summary of the method: as §4
[24] = system: CAKI-1; assay: Growth inhibition of human CAKI-1 cells after 48 hrs by sulforhodamine B assay; settings: CAKI-1, 48 h; summary of the method: as §4
[25] = system: SK-MEL-2; assay: Growth inhibition of human SK-MEL-2 cells after 48 hrs by sulforhodamine B assay; settings: SK-MEL-2, 48 h; summary of the method: as §3
[26] = system: DU-145; assay: Growth inhibition of human DU145 cells at 10 uM after 48 hrs by sulforhodamine B assay relative to control; settings: DU-145, 48 h, read-out: GI; summary of the method: as §1
[27] = system: K562; assay: Growth inhibition of human K562 cells at 10 uM after 48 hrs by sulforhodamine B assay relative to control; settings: K562, 48 h, read-out: GI; summary of the method: as §1
[28] = system: LOX IMVI; assay: Growth inhibition of human LOXIMVI cells after 48 hrs by sulforhodamine B assay; summary of the method: as §4
[29] = system: NCI-H522; assay: Growth inhibition of human NCI-H522 cells at 10 uM after 48 hrs by sulforhodamine B assay relative to control; settings: NCI-H522, 48 h, read-out: GI; summary of the method: as §2
[30] = system: NCI/ADR-RES; assay: Growth inhibition of human NCI-ADR-RES cells at 10 uM after 48 hrs by sulforhodamine B assay relative to control; settings: read-out: GI; summary of the method: as §2
[31] = system: NCI-H226; assay: Growth inhibition of human NCI-H226 cells after 48 hrs by sulforhodamine B assay; settings: NCI-H226, 48 h; summary of the method: as §3
[32] = system: MDA-MB-435; assay: Growth inhibition of human MDA-MB-435 cells at 10 uM after 48 hrs by sulforhodamine B assay relative to control; settings: MDA-MB-435, 48 h, read-out: GI; summary of the method: as §2
[33] = system: HCT-15; assay: Growth inhibition of human HCT15 cells after 48 hrs by sulforhodamine B assay; settings: HCT-15, 48 h; summary of the method: as §4
[34] = system: HCC 2998; assay: Growth inhibition of human HCC2998 cells at 10 uM after 48 hrs by sulforhodamine B assay relative to control; settings: HCC 2998, 48 h, read-out: GI; summary of the method: as §1
[35] = system: U-251; assay: Growth inhibition of human U251 cells after 48 hrs by sulforhodamine B assay; settings: U-251, 48 h; summary of the method: as §5
[36] = system: OVCAR-3; assay: Growth inhibition of human OVCAR3 cells at 10 uM after 48 hrs by sulforhodamine B assay relative to control; settings: OVCAR-3, 48 h, read-out: GI; summary of the method: as §2

For `Cc1noc(C)c1-c1cc(O)cc(C(O)c2ccccc2)c1` (stereo not drawn), the inhibition of growth at 10 µM [1] was 42%, the inhibition of growth at 10 µM [2] was 44% and the inhibition of growth at 10 µM [3] was 51.6%. The inhibition of growth at 10 µM [4] was 40%, the GI50 [5] was 7.31 µM and the GI50 [6] was 3.99 µM. For the same compound, the GI50 [7] was 6.35 µM, the GI50 [8] was 6.32 µM and the GI50 [9] was 5.95 µM. It also gave a TGI [9] of 29.5 µM, an inhibition of growth at 10 µM [10] of 72.7% and a GI50 [11] of 9.15 µM. The GI50 [12] was 5.25 µM, the GI50 [13] was 6.64 µM and the GI50 [14] was 8.2 µM. The inhibition of growth at 10 µM [15] was 34.5%, the GI50 [16] was 1.08 µM and the inhibition of growth at 10 µM [17] was 57.5%. It also gave an inhibition of growth at 10 µM [18] of 56.3%, a GI50 [19] of 17.9 µM and a TGI [19] of 80.7 µM. It also gave a GI50 [20] of 8.33 µM, a GI50 [21] of 39.3 µM and an inhibition of growth at 10 µM [22] of 68.5%. It also gave a GI50 [23] of 3.92 µM, a GI50 [24] of 4.58 µM and a GI50 [25] of 23.5 µM. It also gave an inhibition of growth at 10 µM [26] of 12.5%, an inhibition of growth at 10 µM [27] of 57.9% and a GI50 [28] of 3.6 µM. It also gave a TGI [28] of 80.5 µM, an inhibition of growth at 10 µM [29] of 77.9% and an inhibition of growth at 10 µM [30] of 40.8%. The GI50 [31] was 21.3 µM, the inhibition of growth at 10 µM [32] was 56.1% and the GI50 [33] was 3.52 µM. The inhibition of growth at 10 µM [34] was 37.8%, the GI50 [35] was 15 µM and the inhibition of growth at 10 µM [36] was 53.3%.
`COc1ccccc1S(=O)(=O)Nc1ccc2c(c1)CN(C)C(=O)N2` was tested, and the inhibition of growth at 10 µM [1] was 50.3%, the inhibition of growth at 10 µM [2] was 52.2% and the inhibition of growth at 10 µM [3] was 64.7%. The inhibition of growth at 10 µM [4] was 67.8%, the GI50 [5] was 13.5 µM and the GI50 [6] was 6.8 µM. The GI50 [7] was 6.3 µM, the GI50 [8] was 17.4 µM and the GI50 [9] was 6.3 µM. For the same compound, the inhibition of growth at 10 µM [10] was 70.9%, the GI50 [11] was 6.2 µM and the GI50 [12] was 3 µM. It also gave a GI50 [13] of 4 µM, a TGI [13] of 87.1 µM and a GI50 [14] of 10.7 µM. For the same compound, the inhibition of growth at 10 µM [15] was 37%, the GI50 [16] was 1.6 µM and the TGI [16] was 58.9 µM. It also gave an inhibition of growth at 10 µM [17] of 94.7%, an inhibition of growth at 10 µM [18] of 50.9% and a GI50 [19] of 10.5 µM. It also gave a GI50 [20] of 9.1 µM, a GI50 [21] of 28.8 µM and an inhibition of growth at 10 µM [22] of 70.7%. For the same compound, the GI50 [23] was 3.5 µM, the GI50 [24] was 3.6 µM and the GI50 [25] was 29.5 µM. The inhibition of growth at 10 µM [26] was 22.2%, the inhibition of growth at 10 µM [27] was 71.4% and the GI50 [28] was 3.5 µM. The TGI [28] was 21.4 µM, the inhibition of growth at 10 µM [29] was 73.9% and the inhibition of growth at 10 µM [30] was 31.1%. It also gave a GI50 [31] of 14.1 µM, an inhibition of growth at 10 µM [32] of 65.8% and a GI50 [33] of 3.2 µM. The inhibition of growth at 10 µM [34] was 35.6%, the GI50 [35] was 15.1 µM and the inhibition of growth at 10 µM [36] was 67.8%.
